# Rev-RRE block = HIV Rev-RRE protein-RNA interaction inhibition. Rev peptide-RRE RNA binding, FRET. inhibition, % at 8 µM. actives 0.79% (n = 97,000);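 active = inhibition above the screen-wide mean plus 3 SD, cut at about 35% in these data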;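 also: 0% = median DMSO wells and 100% = median Neomycin B control wells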
# Target sequence (P05866 whole entry, looked up): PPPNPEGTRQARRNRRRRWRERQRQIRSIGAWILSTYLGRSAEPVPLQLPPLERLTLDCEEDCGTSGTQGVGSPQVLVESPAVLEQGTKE
#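 assay system = Cy5-tagged RRE RNA duplex with fluorescein-tagged Rev peptide | incubation = 5 + 15 min at 25 °C | also added = labelled Rev peptide | measure = % inhibition of FRET ratio versus controls | benchmarks = DMSO wells as 0% and neomycin B wells as 100% inhibition | measured by = FRET fluorescence readout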
# EphB4 antag = blocks human EphB4 binding to ephrin-B2; P54760; EphB4 LBD / TNYL-RAW-Alexa532 peptide, fluorescence polarization; inhibition, % at 7 µM; actives 0.15% (n = 97,000);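 active = inhibition above the screen-wide mean inhibition plus 3 SD, cut at about 15% in these data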;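 also: 0% = DMSO wells and 100% = excess unlabeled TNYL-RAW peptide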
# PostGolgi yeast = growth inhibition of a yeast mutant, post-Golgi transport screen; post-Golgi transport phenotypic cell assay; inhibition, % at 10 µM; actives 0.9% (n = 98,000); AID 739;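 also: yeast cells grown in 1536-well plates; yeast grown about 18 h at 30C before absorbance read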
# PostGolgi ctrl = inhibits growth of the yeast control strain; inhibition, % at 10 µM; efflux-deficient yeast background strain, growth absorbance A615, 16 h; actives 5% (n = 98,000)
# PLK1 kinase inh = PLK1 (human) kinase inhibition. actives 0.53% (n = 97,000). inhibition, % at 10 µM. recombinant PLK1 kinase, TR-FRET peptide phosphorylation. P53350;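 active = inhibition of 50% or more in the single-concentration screen; inactive = inhibition below 50%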;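 also: 0% = DMSO max control and 100% = H-89 dihydrochloride min control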
# Plk1 PBD FP = Plk1 (human) PBD binding inhibition. actives 0.13% (n = 97,000). Plk1 PBD phosphopeptide binding, fluorescence polarization. inhibition, %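 (tested at about 20 µM)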; in the data active = inhibition above about 34%, passing the limit was not always enough
# Numbers without * were called inactive; . = not tested or not shown; [ ] = another dose, or the depositor's remark. A selection: hits, their analogues and other compounds. The true share with any hit is near 6.4%. Rule as the data show it, unless noted: active = inhibition above about 30%; inactive = the rest.
SMILES,Rev-RRE block,EphB4 antag,PostGolgi yeast,PostGolgi ctrl,PLK1 kinase inh,Plk1 PBD FP
CCC(C)c1ccc(NC(=O)C2CCCN(c3ncccn3)C2)cc1 (centres undefined),8,0,-4,18,-9,6
CC(=O)NCCOc1cccc2cccnc12,5,-1,-8,16,-4,2
COc1ccc(OC)c(-c2cc(C(=O)Nc3cc(C)on3)no2)c1,-1,2,3,5,-8,-30
COc1ccc(NC(=O)NCCN2CCN(c3cccc(Cl)c3)CC2)cc1,.,.,43*,42*,.,.
N#Cc1c(NC(=O)CSc2nnc(-c3ccccc3)o2)sc2c1CCCC2,3,0,13,7,-16,7
COc1ccc(Cn2c(SCc3ccc(C)cc3)nc3cc(OC)c(OC)cc3c2=N)cc1Cl,3,8,33*,68*,-5,-14
Cc1ccc2[nH]c3c(c2c1)CN(C(=O)CN1CCSCC1)CC3,36*,2,2,-3,-8,-3
O=C(Cn1ccc2ccccc2c1=O)NCCC(=O)NC1CCN(Cc2ccccc2)CC1,2,7,-3,49*,-6,10
CCCCc1c(O)nc(SCC(=O)N2CCOCC2)[nH]c1=O,10,-2,7,1,-10,-16
O=C(Cc1nc(-c2ccc([N+](=O)[O-])cc2)cs1)Nc1ccccc1,4,6,-4,6,-6,20
Cc1ccc(N2C(=O)C3ON(c4ccccc4)C(c4ccncc4)C3C2=O)c(C)c1 (centres undefined),4,1,20,10,0,-12
CCOC(=O)c1c(NC(=S)Nc2ccccc2)sc2c1CCN(CCc1ccccc1)C2,124*[fluorescence artefact?],-2,-4,2,-16,-69
Cc1cccc(-n2c(SCc3cc(=O)n4ccsc4n3)nc3ccccc32)c1,36,5,5,33*,-16,7
O=C(c1ccccc1)c1ccc(CN2C(=O)c3ccccc3C2=O)o1,14,-3,1,23,-11,-20
CCn1c(=S)sc2c(=O)[nH]c(C)nc21,5,1,7,10,58*,7
Cc1cc(C)c2c(n1)nn1c(NCCN3CCOCC3)cc(C)nc21,.,.,1,3,.,.
Cc1nc2sc(C(c3cccc(F)c3)N3CCC(C)CC3)c(O)n2n1 (centres undefined),2,-2,10,31*,-4,-7
Cc1ccc(/C=C2/NC(=O)N(Cc3ccccc3)C2=O)s1,50*,2,0,13,-15,-39
Cc1ccc2[nH]c(=O)c(-c3nc4cc(C)ccn4c3NCc3ccco3)cc2c1,.,.,-5,12,.,.
CCc1nnc(NC(=O)c2ccc(COc3ccc(C)cc3)o2)s1,8,2,-3,1,-6,-18
Cc1cc(C)nc(SCc2nnc(SCC(=O)Nc3nccs3)n2Cc2ccco2)n1,8,1,2,7,30,13
NC(=O)CSc1nnc(C2CC2)n1-c1ccccc1,9,-6,17,0,-16,-7
c1ccc(-c2nnc(N3CCOCC3)nc2-c2ccccc2)cc1,6,-9,0,54*,3,15
Cc1oc2c(CN(C)C)c(O)ccc2c(=O)c1-c1ccc2ccccc2n1,5,1,-6,35*,-2,-35
Clc1ccc(-c2nc3cnccn3c2Nc2ccc3c(c2)OCO3)cc1,-2,4,-3,38*,7,-18
SMILES,Rev-RRE block,EphB4 antag,PostGolgi yeast,PostGolgi ctrl,PLK1 kinase inh,Plk1 PBD FP
CCOC(=O)/C(C#N)=C1/C=CN(c2ccccc2)C=N1,.,.,-2,9,.,.
CC(=O)c1sc(NC(=O)C2(F)C(F)(F)C(F)(F)C(F)(F)C(F)(F)C2(F)F)nc1C,.,.,-1,22,.,.
CCOc1ccc(C2=C/C(=C/c3cccnc3)C(=O)O2)cc1,111*[fluorescence artefact?],0,5,23,-22,-27
CCOc1cc(/C=C2\SC(=S)N(Nc3ccccc3)C2=O)ccc1O,33,-27,9,61*,10,-90
Cc1ccc(Sc2ccc(N)cc2C#N)cc1,3,7,.,.,-9,0
CC(C)(C)C1CCc2c(sc(N)c2C(N)=O)C1 (centres undefined),3,9,-7,-1,1,-8
CO[C@@H]1O[C@@H]2COC(c3ccccc3)O[C@@H]2[C@@H](OC)[C@@H]1O (some centres undefined),13,4,.,.,-15,29
COC(=O)c1cc2c(-c3ccccc3)c(C)c3ccccn3c-2c1C(=O)OC,-6,1,5,42*,-17,-19
CC(=O)NC(CCS(C)(=O)=O)C(=O)Nc1ccc(Oc2ccccc2)cc1 (centres undefined),.,.,6,5,.,.
CCCNc1c(F)c(F)c2c(C)c3ccccc3nc2c1F,121*[fluorescence artefact?],-5,5,15,-8,-58
O=C(c1ccccc1)c1cccc(NC(=O)c2ccco2)c1,7,-2,-4,38*,4,-4
C=CCOC(=O)C1=C(C)Nc2nc3ccccc3n2C1c1ccncc1 (centres undefined),2,1,-3,-6,12,-4
O/N=C(\c1ccc(Cl)cc1)c1cc2ccccc2o1,17,4,15,34*,-2,14
Cn1nnc2cc(C(=O)NC3CCCCC3)ccc21,1,-6,-3,3,1,-26
CCOc1ccc(NC(=O)C(C)Oc2ccccc2C(=O)Nc2ccc(C)c(Cl)c2)cc1 (centres undefined),15,17*,4,1,-8,-3
O=C(NNS(=O)(=O)c1ccccc1)C1CCN(S(=O)(=O)c2ccc(Cl)cc2)CC1,-2,-5,3,-5,-11,11
COc1ccccc1N1CCN(CC(=O)NCC2CCCO2)CC1 (centres undefined),5,-9,.,.,-7,-14
O=C(CSCC(=O)OCn1nnc2ccccc2c1=O)Nc1ccc(Cl)cc1,4,6,0,32*,-11,3
Brc1ccccc1OCCCn1cnc2ccccc21,19,2,0,30*,-31,3
CN1CCC(=NNC(=O)CSCc2ccccc2)CC1,6,2,-4,39*,-3,1
CCCn1c(SCC(=O)N2CCCc3ccccc32)nnc1-c1ccco1,8,10,-7,36*,4,19
CNC(=O)c1csc(-c2ccc(C)cc2)n1,4,-4,6,11,-15,5
